# Only some compounds are listed: those with a hit (about 2.6% of all), similar ones and a draw of the others.
# NadD inh – inhibitors of S. aureus NadD, primary screen, biochemical, colorimetric, uHTS | Nicotinate-nucleotide adenylyltransferase NadD (Staphylococcus aureus N315) | purified NadD enzyme, colorimetric absorbance read-out | inhibition, % at 20 µM | 0.78% of 360,000 active; in the data active = inhibition above about 26%
# LMPTP block – LMPTP phosphatase inhibitors, primary screen, biochemical, fluorescence intensity, uHTS; Low molecular weight phosphotyrosine protein phosphatase (Homo sapiens), P24666; recombinant LMPTP-A, OMFP fluorogenic substrate; inhibition, % at 20 µM; 0.22% of 360,000 active; AID 651560, 2012;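 active = compounds that cut the enzyme signal by at least half of the control window in the single-dose screen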
# Target sequence (P24666 whole entry, looked up): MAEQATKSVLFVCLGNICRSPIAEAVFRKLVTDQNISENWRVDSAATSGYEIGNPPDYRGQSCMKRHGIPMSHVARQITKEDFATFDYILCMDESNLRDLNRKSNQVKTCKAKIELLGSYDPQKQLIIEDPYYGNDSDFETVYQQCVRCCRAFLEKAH
#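 Material: LMPTP-A; amount: 0.625 nM enzyme; doses: single 20 µM dose; times: reaction 50 min, room temperature, dark; technique: fluorescence intensity of OMFP turnover product; benchmarks: no-enzyme and uninhibited controls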
# STEP block – STEP phosphatase inhibitors, primary screen, biochemical, fluorescence intensity, uHTS. recombinant STEP, OMFP fluorogenic substrate. inhibition, % at 20 µM. 0.25% of 360,000 active;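 active = inhibition at 20 µM, scaled per plate between control wells, above about 37%, limit read from the data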
#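 material = STEP tyrosine phosphatase | reagent = fluorogenic phosphatase substrate OMFP at 25 µM final | doses = single compound dose of 20 µM, 1% DMSO final | schedule = 20 min reaction, room temperature, in the dark | measured by = fluorescence, 480/540 nm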
# Scp-1 inhibitor – Scp-1 phosphatase inhibitors, primary screen, biochemical, colorimetric, uHTS | Carboxy-terminal domain RNA polymerase II polypeptide A small phosphatase 1 (Homo … | Recombinant Scp1, phosphopeptide, malachite green phosphate absorbance | inhibition, % at 20 µM | 0.88% of 340,000 active | AID 493091, 2011;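 active = inhibition above about 50% at 20 µM, limit read from the data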
# Target sequence (Q9GZU7 76-261 limits assumed): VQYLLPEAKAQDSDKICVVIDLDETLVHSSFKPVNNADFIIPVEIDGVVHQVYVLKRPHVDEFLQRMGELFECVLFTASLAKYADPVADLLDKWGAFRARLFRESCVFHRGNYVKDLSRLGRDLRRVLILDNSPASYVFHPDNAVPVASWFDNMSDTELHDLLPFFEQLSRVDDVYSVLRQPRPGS
#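 System: truncated SCP-1 phosphatase (76-261aa); medium: Tris acetate buffer pH 5.5 with MgCl2 and Tween-20; incubation: 45 min room-temperature reaction, 5 min colour, 30 min stabiliser; compound: single 20 µM dose, 1% DMSO; reagent: Phosphorylated 17-residue peptide substrate; read-out: % inhibition at 20 µM; technique: colorimetric free-phosphate detection, absorbance 630 nm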
# rCAG binder – binders of r(CAG) RNA repeats, primary screen, biochemical, fluorescence | r(CAG) RNA repeat, TO-PRO-1 dye displacement fluorescence | inhibition, % at 3 µM | 1.3% of 370,000 active;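 active = inhibition above the plate cutoff, the mean of all test compounds on that plate plus 3 SD, cut at about 35% in these data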;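 also: higher means more dye released from RNA so lower well fluorescence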
# Scp-1 conf – Scp-1 phosphatase inhibitors, retest, confirmation, biochemical, colorimetric, single concentration | recombinant SCP-1 catalytic domain, phosphate release, malachite green absorbance | 61% of 2,500 active | inhibition, % at 20 µM | shares compounds with Scp-1 inhibitor | AID 540281, 2011
# MG interference – colorimetric readout interference by compounds, confirmation, artefact control for Scp-1 inhibitor project, biochemical, single concentration. shares compounds with Scp-1 inhibitor. Colorimetric interference counterscreen, malachite green absorbance 630 nm. apparent inhibition (interference), % at 20 µM. 2,500 tested, under 10 active;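 also: compounds added after enzyme reaction finished so only phosphate colour detection is probed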
# Scp1 DSF – Scp-1 binding by thermal shift, confirmation, orthogonal assay for Scp-1 inhibitor project, biophysical, differential scanning fluorimetry; shares compounds with Scp-1 inhibitor; Recombinant SCP1, Sypro Orange thermal shift Tm; thermal shift relative to vanadate control, % at 40 µM; 25% of 1,500 active; AID 540329, 2011;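 active = substances whose mean melting-temperature shift, as a percentage of the reference inhibitor's shift, reaches about 5.3%, limit read from the data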
# Numbers stand for hits; n = inactive; x = no result shown.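 The calls were made as follows, unless noted: active = inhibition of at least 30% at 20 µM; inactive = the rest.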
SMILES,NadD inh,LMPTP block,STEP block,Scp-1 inhibitor,rCAG binder,Scp-1 conf,MG interference,others
O=C(N/N=C/c1ccccc1)c1ccc(-c2ccccc2)cc1,n,n,n,n,n,x,x,
Cc1cc(NC(=S)NC(=O)c2ccccc2)ccc1-c1cc2ccccc2oc1=O,n,n,n,n,n,x,x,
N#C/C(=C\c1ccc(OCc2ccc(Br)cc2)cc1)C(=O)Nc1cccc(C(=O)O)c1,n,n,41,57,n,59,n,Scp1 DSF=n
C[C@H](CCC(=O)O)[C@H]1CC[C@H]2[C@@H]3CC[C@@H]4C[C@H](O)CC[C@]4(C)[C@H]3CC[C@]12C,n,n,n,58.3,n,56.3,n,Scp1 DSF=n
Cc1cc(C)n(-c2ccc(Oc3ccccc3)c(S(=O)(=O)O)c2)n1,n,n,n,65,n,47,n,Scp1 DSF=n
CC(C)NC(=O)Nc1ccc2c(c1)C(=O)N([C@H](C)CO)C[C@@H](C)[C@@H](CN(C)C(=O)NC1CCCCC1)O2,n,n,n,n,n,x,x,
O=C(NCc1ccco1)c1ccc2c(=O)n(Cc3ccco3)c(SCC(=O)N3CCCC3)nc2c1,n,n,n,101,n,70,n,Scp1 DSF=n
CNc1ccccc1C(=O)OCC(=O)N1CCN(c2ccc(OC)cc2)CC1,n,n,n,66.4,n,n,n,
O=[N+]([O-])c1ccc2cc[nH]c2c1,n,n,n,61,n,n,n,
Cc1ccc(NC(=O)COc2coc(CN3CCc4ccccc43)cc2=O)cc1Cl,n,n,n,59.2,n,55.0,n,Scp1 DSF=n
C[C@H](CO)N1C[C@H](C)[C@@H](CN(C)C(=O)Nc2ccc3c(c2)OCO3)Oc2ccc(NS(=O)(=O)c3cn(C)cn3)cc2C1=O,n,n,n,68.9,n,n,n,
O=C(Cn1cnc2sc(-c3ccccc3)cc2c1=O)NCCc1ccccc1,n,n,n,n,n,x,x,
CCc1ccc(NC(=O)CSc2nc3ccsc3c(=O)n2CCC(=O)O)cc1,n,n,n,n,n,x,x,
Cc1ccc2c(c1)C1CS(=O)(=O)N(C3CCCC3)CN1C2 (stereo not drawn),x,x,x,x,n,x,x,
O=C(Nc1ccccc1)c1nc[nH]c1C(=O)NCCCNC(=O)c1[nH]cnc1C(=O)Nc1ccccc1,n,n,n,n,n,x,x,
CCc1cc(=O)oc2cc(C)cc(OCC(=O)NC(Cc3c[nH]c4ccc(O)cc34)C(=O)O)c12 (stereo not drawn),n,n,n,n,n,x,x,
CCOc1ccc(C(=O)Nc2ccc(-c3cc4ccccc4oc3=O)c(C)c2)cc1[N+](=O)[O-],n,n,n,60,n,41,n,Scp1 DSF=n
O=C(NCc1ccccc1)[C@@H]1CCCN1C(=O)[C@H]1CCCN1C(=O)c1ccc(Cl)cc1,x,x,x,x,n,x,x,
COc1cccc(-c2nnc(SCC(=O)Nc3cccc4ccccc34)n2Cc2ccco2)c1,x,x,x,x,n,x,x,
O=C(CN1C(=O)NC2(CCCC2)C1=O)OCc1cc(=O)n2cc(Br)ccc2n1,n,n,n,55,n,33,n,Scp1 DSF=n
Cc1cc(O)cc(=O)n1-c1cc(C(F)(F)F)cc(C(F)(F)F)c1,x,x,x,x,n,x,x,
COc1ccc2c(c1)CNC2CS(=O)(=O)NCc1ccccc1 (stereo not drawn),x,x,x,x,n,x,x,
Oc1ccc(/C=N/N(c2ccccc2)c2ccccc2)cc1O,n,n,n,n,n,x,x,
O=C(c1ccco1)N1CCN(C(=O)c2ccc(-c3ccc([N+](=O)[O-])cc3)o2)CC1,n,n,n,90,n,n,n,
Cc1ccc2nc3c(cc(C(=O)NCc4ccco4)c(=N)n3Cc3ccco3)c(=O)n2c1,n,n,n,69,n,n,n,
SMILES,NadD inh,LMPTP block,STEP block,Scp-1 inhibitor,rCAG binder,Scp-1 conf,MG interference,others
N#C/C(=C/c1ccc(-c2ccc(C(=O)O)c(Cl)c2)o1)C(=O)NCC1CCCO1 (stereo not drawn),n,n,n,106,n,55,n,Scp1 DSF=n
O=c1oc(-c2ccc(O)c(O)c2)cc2cccc(O)c12,n,n,n,n,n,x,x,
CCOC(=O)N1CCN(C(=O)C[C@H]2C[C@@]3(C(=O)OC)C(=C[C@H](C(C)(C)C)O[C@@H]3C)N(CCC3=CCCCC3)C2=O)CC1,x,x,x,x,n,x,x,
Cc1occc1C(=O)NCc1cccc(CNC(=O)c2ccoc2C)c1,n,n,n,51,x,73,n,Scp1 DSF=n
O=C(CCc1ccccc1-c1ccccc1CCNC(=O)c1c(F)cccc1F)NCc1ccccc1,x,x,x,x,n,x,x,
N#C/C(=C/c1ccccc1OCc1ccc(F)cc1)c1ccc(C(=O)O)cc1,n,n,n,65,n,n,n,
CC(C)NC(=O)Nc1ccc2c(c1)C(=O)N([C@H](C)CO)C[C@H](C)[C@@H](CN(C)C(=O)NC(C)C)O2,n,n,n,55.6,n,n,n,
CCOC(=O)C1=C(C)N=c2s/c(=C\c3cccc(OCC(=O)O)c3)c(=O)n2C1c1ccccc1OC (stereo not drawn),n,n,n,61,n,33,n,Scp1 DSF=5.8
COC(=O)C[C@@H]1CC[C@H]2[C@H](COc3ccc(NC(=O)C4CCC4)cc3C(=O)N2C)O1,x,x,x,x,n,x,x,
NS(=O)(=O)c1cccc(NC(=O)c2ccc3nc[nH]c3c2)c1,n,n,n,70,n,67,n,Scp1 DSF=n
CC(C)OCCOc1ccc2oc(-c3ccco3)cc(=O)c2c1,n,n,n,61,n,60,n,Scp1 DSF=n
COc1ccc(S[C@]2(C(=O)N(C)C)CC(=O)N(C(=O)CCc3ccccc3)[C@@H]2c2ccc(OC)cc2)cc1,x,x,x,x,n,x,x,
Cc1ccc(NC(=O)C2CCCN2S(=O)(=O)c2ccc3c(c2)n(C)c(=O)c(=O)n3C)c(C)c1 (stereo not drawn),n,n,n,n,n,n,n,
COc1cccc(OCc2cc(C(=O)N(C)CCOc3ccc(C)cc3)no2)c1,n,n,n,55.1,n,n,n,

# Screens from PubChem BioAssay.
